Measurements pooled from the literature.
Lines come from different studies, so protocols differ.
EGFR T790M: Epidermal growth factor receptor (EGFR, Homo sapiens, UniProt P00533, T790M)
EGFR L861Q: Epidermal growth factor receptor (EGFR, Homo sapiens, UniProt P00533, L861Q)

CO[C@@H]1[C@H](N(C)C(=O)c2ccccc2)C[C@H]2O[C@]1(C)n1c3ccccc3c3c4c(c5c6ccccc6n2c5c31)C(=O)NC4 — inhibition (Epidermal growth factor receptor (EGFR, Homo sapiens, UniProt P00533); enzyme activity, inhibitor; 1 µM): 55%
CCCCC(=O)Nc1ccc(-c2ccc3ncn(CCC)c(=O)c3c2)cn1 — remaining binding (EGFR T790M; binding, competition with immobilised ligand; 0.5 µM): 100%
C1=C/COCc2cc(ccc2OCCN2CCCC2)Nc2nccc(n2)-c2cccc(c2)COC/1 — remaining binding (Epidermal growth factor receptor (EGFR, Homo sapiens, UniProt P00533, del747-752/P753S); binding; 0.1 µM): 99%
COc1ccc2[nH]c3c4[nH]c5ccc(OC)cc5c4c4c(c3c2c1)C(=O)NC4=O — remaining binding (EGFR T790M; binding; 1 µM): 45%
C=CC(=O)N1CCC([C@@H]2CCNc3c(C(N)=O)c(-c4ccc(Oc5ccccc5)cc4)nn32)CC1 — inhibition (EGFR L861Q; cell-free assay; 1 µM): 73%
CN1CCN(C(=O)c2ccc(NC(=O)Nc3ccc(N(C)c4ccnc(Nc5ccc(CS(C)(=O)=O)cc5)n4)cc3)cc2)CC1 — remaining binding (Epidermal growth factor receptor (EGFR, Homo sapiens, UniProt P00533, del746-750); binding; 1 µM): 87%
CC#CC(=O)N1CCC[C@H]1c1nc(-c2ccc(C(=O)Nc3ccccn3)cc2)c2c(N)nccn12 — inhibition (Epidermal growth factor receptor (EGFR, Homo sapiens, UniProt P00533, G719C); enzyme activity, inhibitor; 1 µM): 3%
COc1ccc2oc(-c3ccc4nc(N)oc4c3)c/c(=N\c3ccccc3NC(=O)CCN)c2c1 — remaining binding (Epidermal growth factor receptor (EGFR, Homo sapiens, UniProt P00533, L858R); binding; 1 µM): 92%
Cc1ccc(NC(=O)c2ccnc(C(F)(F)F)c2)cc1-c1cc(OCCO)nc(N2CCOCC2)c1 — remaining binding (EGFR L861Q; binding; 1 µM): 92%
